Measured values collected from several papers.
Lines come from different studies, so protocols differ.
Target: NUAK family SNF1-like kinase 1 (NUAK1, Homo sapiens, UniProt O60285)
One construct used (O60285 1-661): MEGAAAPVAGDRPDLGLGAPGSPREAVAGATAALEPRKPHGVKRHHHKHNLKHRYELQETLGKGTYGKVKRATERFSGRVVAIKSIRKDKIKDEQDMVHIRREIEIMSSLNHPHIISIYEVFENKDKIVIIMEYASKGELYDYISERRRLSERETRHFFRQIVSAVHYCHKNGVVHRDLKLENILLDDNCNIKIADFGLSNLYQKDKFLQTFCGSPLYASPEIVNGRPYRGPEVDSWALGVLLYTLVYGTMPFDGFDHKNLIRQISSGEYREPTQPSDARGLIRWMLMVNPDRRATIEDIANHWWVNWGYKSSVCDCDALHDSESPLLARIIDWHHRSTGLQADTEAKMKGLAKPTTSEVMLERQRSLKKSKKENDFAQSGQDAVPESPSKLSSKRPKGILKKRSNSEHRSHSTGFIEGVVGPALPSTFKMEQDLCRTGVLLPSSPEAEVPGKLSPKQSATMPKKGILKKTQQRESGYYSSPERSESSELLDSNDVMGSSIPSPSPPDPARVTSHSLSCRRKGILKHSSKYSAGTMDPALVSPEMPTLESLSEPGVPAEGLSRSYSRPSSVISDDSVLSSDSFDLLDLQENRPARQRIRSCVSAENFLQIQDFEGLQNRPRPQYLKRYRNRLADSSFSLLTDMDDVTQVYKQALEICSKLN

| SMILES | effect on | action | technique | tested at | measurement | value |
| --- | --- | --- | --- | --- | --- | --- |
| C#Cc1n[nH]c2c(-c3cn([C@@H](C)c4ccccn4)c(=O)[nH]c3=O)cc(F)cc12 | enzyme activity | inhibitor |  | 0.1 µM | inhibition | 3.3% |
| CC(C)(C)c1cc(C=C(C#N)C#N)cc(Br)c1O | enzyme activity | inhibitor |  | 0.5 µM | remaining activity | 95.4% |
| COc1ncccc1-c1cnn2ccc(N3CCN(C(=O)OC(C)C)CC3)nc12 | binding |  | competition with immobilised ligand | 1 µM | remaining binding | 65% |
| Cc1nn(C)cc1-c1nc2c(N3CCN(Cc4ccc(Cl)cc4)CC3)c(Cl)cnc2[nH]1 | binding |  | competition with immobilised ligand | 1 µM | remaining binding | 9.6% |
| Cn1cc(-c2cccc(N3CCc4c(sc5c4CC(C)(C)C5)C3=O)c2CO)cc(Nc2ccncn2)c1=O | enzyme activity | inhibitor |  | 1 µM | inhibition | 14% |
| N#CC1(c2ccccn2)CCN(Cc2cc(C(=O)O)c(=O)n3ccccc23)CC1 | cell-free assay |  | competition with immobilised ligand | 1 µM | remaining binding | 98% |
| C#Cc1n[nH]c2c(-c3cn([C@@H](C)c4ccccc4)c(=O)[nH]c3=O)cc(F)cc12 | enzyme activity | inhibitor |  | 0.1 µM | inhibition | 0.4% |
| O=c1[nH]c2ccccc2n1C1CCN(Cc2ccc(-c3[nH]c4cc5ncnc5cc4nc3-c3ccccc3)cc2)CC1 | cell-free assay |  |  | 0.5 µM | remaining signal | 103% |
| Nc1ncc(-c2nc(N3CCOCC3)nc(N3CCOCC3)n2)c(C(F)F)n1 | binding |  | competition with immobilised ligand | 10 µM | remaining binding | 94% |
| Cn1cncc1[C@](O)(COc1ccc(C#N)cc1-c1ccc(OC(F)(F)F)cc1)c1ccc(C#N)cc1 | cell-free assay |  | competition with immobilised ligand | 1 µM | remaining binding | 81% |
| Cn1cc(-c2cc(F)cc(N3CCn4c(cc5c4CCCC5)C3=O)c2CO)cc(Nc2ccc(N3CCN(C4COC4)CC3)cn2)c1=O | enzyme activity | inhibitor |  | 0.1 µM | inhibition | 17% |
